Assay outcomes as filed in PubChem BioAssay.
Sampled rows, rich in hits. Any-hit rate of the full collection: about 1.8%.
zVAD death inh: blocks zVAD induced death of L929 cells | L929 zVAD necroptosis rescue, ATP luminescence, 24 h; with zVAD 60 µM | viability rescue, % at 10 µM | hit rate 0.38% among 220,000;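 active = activation, scaled between plate controls, above about 75%, limit read from the data; inactive = activation under that limit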;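 also: 0% = zVAD with DMSO and 100% = DMSO alone without zVAD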
Furin inhibitor: blocks human furin protease activity | AID 463115 | P09958 | purified furin, fluorogenic substrate cleavage | hit rate 0.061% among 220,000 | inhibition, % at 20 µM or 30 µM; in the data active = inhibition above about 25%
Target sequence (P09958 108-714 limits assumed): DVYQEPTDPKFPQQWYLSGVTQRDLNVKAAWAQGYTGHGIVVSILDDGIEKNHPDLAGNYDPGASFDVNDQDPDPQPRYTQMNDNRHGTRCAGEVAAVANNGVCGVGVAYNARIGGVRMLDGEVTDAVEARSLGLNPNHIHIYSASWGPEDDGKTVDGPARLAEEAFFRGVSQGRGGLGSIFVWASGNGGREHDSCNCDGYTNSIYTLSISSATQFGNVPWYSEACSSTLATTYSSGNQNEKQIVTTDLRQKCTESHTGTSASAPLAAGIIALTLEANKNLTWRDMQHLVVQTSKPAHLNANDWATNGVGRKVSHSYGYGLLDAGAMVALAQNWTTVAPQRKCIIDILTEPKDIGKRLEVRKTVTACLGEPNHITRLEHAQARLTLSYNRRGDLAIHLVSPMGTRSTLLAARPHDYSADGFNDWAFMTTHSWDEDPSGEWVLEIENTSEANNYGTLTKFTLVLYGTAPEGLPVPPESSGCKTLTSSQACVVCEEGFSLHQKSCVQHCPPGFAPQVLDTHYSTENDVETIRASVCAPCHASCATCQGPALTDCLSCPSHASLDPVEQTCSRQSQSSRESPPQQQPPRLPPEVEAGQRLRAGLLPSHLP
Dynein cargo inh: blocks dynein driven cargo transport along microtubules | 3617.4 mouse cells, GR-EGFP nuclear translocation imaging; test concentration mostly 20 µM; stimulated with dexamethasone, 1 µM; stronger effect = lower value | z-score, hits read low | hit rate 0.47% among 220,000 | AID 1381;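 active = plate z-score of nuclear minus cytoplasmic receptor signal below a set negative limit, without overly bright fluorescence or cell loss, cut at about -3.5 in these data, passing the limit was not always enough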;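 also: z-score of nuclear minus cytoplasmic ring GR-EGFP intensity difference per well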
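medium = tetracycline-free induction medium containing charcoal-stripped FBS | also added = 1.0 µM final dexamethasone stimulus | schedule = 48 h induction, 1 h compound, 30 min dex at 37 °C | technique = fixed, Hoechst-stained cells imaged at 10x for EGFP | measure = GR-EGFP nuclear translocation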
HSV replic up: increases HSV replication in cells. HSV replication augmentation in cells, fold increase. maximum fold increase. hit rate 0.005% among 220,000; in the data active = maximum fold increase above about 1.5; inconclusive = no clear call, values can overlap the other calls; tested in PC3 cells
TNF death inh: inhibitors of TNF-alpha induced necroptosis in Jurkat FADD-/- cells; AID 463075; Jurkat FADD-/- TNF necroptosis rescue, ATP luminescence, 24 h; 0 = TNF only, 100 = no-TNF cells; activation (protection from cell death), % at 10 µM; hit rate 0.068% among 220,000;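 active = activation, meaning protection from cell death, of at least 50% relative to plate controls; inactive = activation below 50%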;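 also: necroptosis triggered by 40 ng/mL TNF-alpha added together with compound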
Autophagy HCS: modulators of autophagy; MEF GFP-LC3 puncta imaging; test concentration mostly 10 µM; calls only at 10 µM (by protocol); hit rate 0.98% among 190,000;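 active = percentage of spot-positive cells more than 3 SD above its plate mean, without a fluorescence outlier flag or 80% toxicity; inconclusive = no clear call, values can overlap the other calls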;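 also: spot-positive cell cutoff set from DMSO-treated cells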
Dynein inh conf: dynein cargo transport inhibition, confirmation; hit rate 69% among 1,000; 3617.4 GR-EGFP nuclear translocation imaging, dexamethasone-induced; shares compounds with Dynein cargo inh; calls only at 20 µM;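 active = inhibition of receptor movement into the nucleus at or above a set limit in both runs, with normal cell brightness and cell count; inconclusive = limit reached in only one run, brightness and count normal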;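 also: dexamethasone at 1 µM final in well for 30 min; nuclear minus cytoplasmic GR-EGFP mean intensity difference in channel 2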
* = called active by the depositor; i = inactive; ? = inconclusive; nt = no result shown; + = active, no number.

SMILES	zVAD death inh	Furin inhibitor	Dynein cargo inh	HSV replic up	TNF death inh	Autophagy HCS	Dynein inh conf
COc1ccc(CNC(=O)C/C(C)=N/NC(=O)COc2ccc(C)cc2Br)cc1	0	-29	-1.5	i	-1	i	nt
CC(C)N(CC(=O)Nc1ccc(Cl)cc1C(F)(F)F)C(=O)CCl	8	-24	-7.1*	i	-9	i	+
O=C(CCl)Nc1ccccc1Sc1ccccc1	0	-6	-0.63	i	-6	i	nt
CCN1C(=O)CS/C1=N\S(=O)(=O)c1ccc(Cl)cc1	2	-15	0.39	i	0	i	nt
O=C(Nc1nc2ccccc2[nH]1)c1cccs1	9	-23	-0.57	i	8	i	nt
COc1ccc(/C=C/C(=O)Nc2cccc(N3CCOCC3)c2)cc1OC	0	-8	0.86	nt	-6	i	nt
CC/C(O)=C1\C(=O)CCCC1=NCc1nc2ccccc2[nH]1	2	-6	0.015	i	2	i	nt
CCOC(=O)/C(=C\c1cccc(O)c1)c1nc2sc(C)c(C)c2c(=O)[nH]1	1	4	-4.4*	i	1	i	+
N#Cc1ccc(OCC(=O)N/N=C/C2CC=CCC2)cc1 (stereo not given)	2	-30	0.0049	i	0	i	nt
Cc1ccc(NC(=O)CCSCCC(=O)Nc2ccc(C)c(C)c2)cc1C	0	-18	-1	i	-1	i	nt
CCOc1ccc(N2C(=O)CC(Sc3nc(C)cc(C)n3)C2=O)cc1 (stereo not given)	1	-8	-1	i	0	i	nt
CCN(CC)c1ccc(/C=C2\CCC(/C=N/NC(=O)c3ccc(=O)n(C)c3)=C2N2CCOCC2)cc1	-1	-18	-4.9	?	2	+	+
COc1cccc(CC2(CO)CCN(Cc3ccc4cccc(F)c4n3)CC2)c1	0	-18	-0.1	i	2	i	nt
O=C(CC1C(=O)NCCN1C(=O)Nc1ccccc1)Nc1ccc(F)cc1 (stereo not given)	0	-10	0.43	i	1	nt	nt
Cc1ccc(S(=O)(=O)Oc2ccccc2/C=N/N=C(N)N)cc1	-1	-23	-0.14	i	4	i	nt
Cc1cc(C)c2nc(SCC#N)cc(C)c2c1	0	-14	-1.2	i	0	i	nt
N#CC12COC3(CCCCC3C1(C#N)C#N)OC2=N (stereo not given)	0	-18	-5*	?	-21	nt	+
O=C(COC(=O)C1=COCCO1)Nc1ccc(OC(F)F)cc1	3	-29	-0.9	i	1	i	nt
O=C1C(Cl)=C(NCCN2CCCCC2)C(=O)c2ccccc21	-3	-20	-4.2*	i	-26	i	+
COc1ccc(/C=C\c2nc(=O)c3ccccc3o2)cc1	3	-12	-3.6*	i	-8	i	+
O=C1c2cc([N+](=O)[O-])cc3cc([N+](=O)[O-])cc(c23)C(=O)N1c1ccccn1	65	-15	-3.5*	i	-2	i	i
CN=c1scc(-c2cccs2)n1/N=C/c1ccc(O)c(O)c1O	0	-6	-3.6*	i	-6	i	?
O=C(Oc1ccccc1)c1cccc(COC(=O)c2cnccn2)c1	0	-20	-4.1	i	-1	i	i
COC(=O)C1=C(N)Oc2cc(C)[nH]c(=O)c2C1c1ccccc1OC (stereo not given)	1	-14	-1.2	i	-2	nt	nt
CC(CCc1ccccc1)N(C)CC(O)c1cccc([N+](=O)[O-])c1 (stereo not given)	0	-8	-0.91	i	6	nt	nt
SMILES	zVAD death inh	Furin inhibitor	Dynein cargo inh	HSV replic up	TNF death inh	Autophagy HCS	Dynein inh conf
CCOC(=O)CC1C(=O)NCCN1c1nc2ccc(C)cn2c(=O)c1/C=C1\SC(=S)N(C(C)CC)C1=O (stereo not given)	0	11	-3.6	?	1	nt	+
CCN(Cc1cc2ccccc2[nH]c1=O)C(=O)C1CCCCC1	0	-5	0.85	i	0	i	nt
CCOC(=O)c1c(C)oc2c1c(C(c1ccncc1)N1CCOCC1)c(O)c1ccccc12 (stereo not given)	1	-15	-3.5*	i	0	i	i
O=C(NC(=S)Nc1nc2c(ccc3ccccc32)s1)c1cccs1	1	-12	0.49	i	0	i	nt
CCOC(=O)c1c(NC(=O)C(C)N2CCN(C(=O)c3ccco3)CC2)sc2c1CCCC2 (stereo not given)	0	-10	0.6	nt	3	i	nt
COc1ccc(C(=O)CCN2CCN(c3ccccc3OC)CC2)cc1	0	-21	-4.4*	i	0	i	+
CCOc1ccc2nc(NC(=O)C(NS(=O)(=O)c3cccs3)C(C)C)sc2c1 (stereo not given)	1	-15	-0.067	i	-2	i	nt
CCCc1nc2oc3c(Cl)ncnc3c2c2c1CCCC2	-1	-16	-5.5*	i	-26	nt	?
COc1ccc2nc(SCC(=O)Nc3ccc(S(=O)(=O)N4CCCC4)cc3)c(C#N)cc2c1	5	-22	-0.13	i	17	i	nt
CN(C)c1ccc(/C=C/C(=O)c2cccc(Br)c2)cc1	0	-3	-13	nt	-14	+	+
O=c1cc(-c2c(F)c(F)c(F)c(F)c2F)oc2c(F)c(F)c(F)c(F)c12	1	-18	-8.2*	i	-28	i	+
N#C/C(=C\c1sc(N2CCOCC2)nc1-c1ccccc1)C(=O)Nc1cccc2ccccc12	-1	-18	-5.6	i	4	+	?
Cc1ccc(Sc2ccc(NC(=O)CCl)cc2)cc1C	1	-5	-4.5*	i	-6	i	+
COc1cccc(F)c1C(C[N+](=O)[O-])c1c(N)n(C)c(=O)n(C)c1=O (stereo not given)	39	-19	-3.6*	i	-26	nt	+
Cn1c(=O)c(NCCc2ccccc2)c2c3c(cccc31)C(=O)c1ccccc1-2	-1	1	-5.1*	?	2	?	+
CN1CCN(C2=C(Cl)C(=O)N(c3ccc(Cl)c(Cl)c3)C2=O)CC1	1	-15	-4.6*	i	-3	i	?
O=C(NCc1ccccn1)c1coc(=O)c(Br)c1	0	-18	-4.1*	i	-9	i	i
Cc1ccc(-c2cn3nc(-c4ccccc4)c(-c4ccccc4)nc3n2)cc1	0	-13	-4.6	i	-14	nt	+
NC(=O)c1nnsc1Sc1c(C(N)=O)nnn1-c1cccc(N)c1	-2	-19	-1.1	i	1	i	nt
Cc1nc([N+](=O)[O-])c(Br)n1CC(=O)c1ccc2ccccc2c1	-1	-3	-4.3*	i	-10	i	+
CCOC(=O)c1cc(-c2ccc(/C=C3/C(=O)NC(=O)C(C#N)=C3C)o2)ccc1Cl	1	-12	-3.6*	i	-13	i	+
Nc1ccc(N2CCCCCC2)cc1	2	-3	-4.3*	i	-10	i	?
